Active and inactive are the calls of the source. The rule behind the calls is not given here.
Columns and labels:
[1] = biological target: T1, Corticotropin-releasing factor receptor 1 (Homo sapiens, UniProt P34998); assay: Displacement of [125I]-CRF from human CRF1 receptor expressed in CHO-K1 cells after 2 hrs by gamma counting; assay type: cell-based
T1 sequence (P34998 whole entry): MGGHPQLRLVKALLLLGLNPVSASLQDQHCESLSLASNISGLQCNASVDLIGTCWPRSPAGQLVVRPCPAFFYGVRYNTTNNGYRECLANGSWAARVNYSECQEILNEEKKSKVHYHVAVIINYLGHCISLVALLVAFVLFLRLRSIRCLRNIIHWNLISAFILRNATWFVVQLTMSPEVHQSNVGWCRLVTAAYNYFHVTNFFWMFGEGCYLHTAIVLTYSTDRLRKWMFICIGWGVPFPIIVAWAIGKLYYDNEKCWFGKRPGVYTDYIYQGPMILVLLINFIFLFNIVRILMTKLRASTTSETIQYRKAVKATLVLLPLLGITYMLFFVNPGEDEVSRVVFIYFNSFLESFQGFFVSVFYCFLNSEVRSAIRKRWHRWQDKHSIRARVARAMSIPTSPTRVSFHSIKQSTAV
Method in brief: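 Crude membranes were made from CRF1-expressing CHO-K1 cells in 50 mmol/l Tris-HCl with 10 mmol/l MgCl, 2 mmol/l EDTA and aprotinin. Membranes were incubated with 125I human/rat CRF (0.5 nmol/l solution added) and test compound (1~10000 nmol/L) for 2 h at room temperature. Bound and free ligand were separated by centrifugation and the pellet washed with PBS/0.01% Triton X-100, then gamma-counted. Nonspecific binding was defined with 1 µmol/l unlabeled CRF. IC50 was taken from concentration–response curves.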

[2] = biological target: T1, Corticotropin-releasing factor receptor 1; assay: Antagonist activity at human CRF1 receptor expressed in CHO-K1 cells assessed as inhibition of CRF-induced cAMP accumulation after 15 mins by cAMP enzyme immunoassay; assay type: functional, cell-based
Method in brief: (§1)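 CRF1-expressing CHO-K1 cells seeded at 1×10^4 cells/well and cultured overnight. Cells were washed with F-12 and preincubated 10 min at 37 °C in F-12 containing 1 mmol/l IBMX. Test compound (1–10000 nmol/l) was then added together with CRF (10 nmol/l in the added medium). After 15 min at 37 °C, intracellular cAMP was measured by enzyme immunoassay. IC50 was taken from concentration–response curves.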

[3] = Oral bioavailability in rat at 10 mg/kg; assay type: ADME, organism-based; conditions: in vivo
Method in brief: (§2)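 Fasted male rats (n = 4) received 1 mg/kg iv in saline/30% HP-β-CD or 10 mg/kg po in saline/0.5% MC. Jugular blood was sampled up to 72 h, and plasma obtained by centrifugation and stored at -70 °C. AUC, Cmax, Tmax, T1/2, Vss and CL were derived from plasma concentration–time courses. F = dose-normalized AUCpo/AUCiv ×100.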

[4] = Ratio of drug level in brain to plasma in rat at 10 mg/kg, po after 1 hr; assay type: ADME, organism-based; set-up: dose 10 mg/kg, route oral; conditions: read-out: BPR
Method in brief: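 Rats were dosed orally at 10 mg/kg. Kp was calculated as brain content divided by plasma concentration, 1.0 h after dosing.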

[5] = Half life in rat at 10 mg/kg, po; assay type: ADME, organism-based; set-up: dose 10 mg/kg, route oral; conditions: in vivo; method in brief: as §2
[6] = Tmax in rat at 10 mg/kg, po; assay type: ADME, organism-based; set-up: dose 10 mg/kg, route oral; conditions: in vivo; method in brief: as §2
[7] = Total clearance in rat at 1 mg/kg, iv; assay type: ADME, organism-based; set-up: dose 1 mg/kg, route intravenous; conditions: in vivo; method in brief: as §2
[8] = AUC (0 to infinity) in rat at 10 mg/kg, po; assay type: ADME, organism-based; set-up: time infinity, dose 10 mg/kg, route oral; conditions: plasma
Method in brief: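 Single oral dose of 10 mg/kg in saline containing 0.5% MC (w/v), given to fasted male rats (n = 4). Heparinized jugular vein blood taken at 1, 2, 4, 6, 8, 24, 48, 72 h. Plasma stored at -70 °C. AUC to infinity derived from the plasma concentration time course.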

[9] = Half life in rat at 1 mg/kg, iv; assay type: ADME, organism-based; set-up: dose 1 mg/kg, route intravenous; conditions: in vivo; method in brief: as §2
[10] = Cmax in rat at 10 mg/kg, po; assay type: ADME, organism-based; set-up: dose 10 mg/kg, route oral; conditions: in vivo; method in brief: as §2
[11] = system: Rattus norvegicus; assay: Anxiolytic activity against swim-stress-induced anxiety like behavior in Sprague-Dawley rat assessed as increase in spent time in open arms at 10 mg/kg, po administered 1 hr before stress-challenge by elevated plus-maze test; assay type: functional, organism-based; set-up: dose 10 mg/kg
Method in brief: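 Male Sprague-Dawley rats (230–280 g) were dosed orally with compound in 0.5% MC, and tested 1 h after dosing. Rats were then placed on the elevated plus-maze (50 cm high) and video-tracked for 5 min for time in and entries into open arms. Results are mean ± S.E., n=16; vehicle vs drug by Dunnett test.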

[12] = biological target: T2, Corticotropin-releasing factor receptor 1 (Rattus norvegicus, UniProt P35353); assay: Antagonist activity at rat CRF1 receptor expressed in CHO-K1 cells assessed as inhibition of CRF-induced cAMP accumulation after 15 mins by cAMP enzyme immunoassay; assay type: functional, cell-based; method in brief: as §1
T2 sequence (P35353 whole entry): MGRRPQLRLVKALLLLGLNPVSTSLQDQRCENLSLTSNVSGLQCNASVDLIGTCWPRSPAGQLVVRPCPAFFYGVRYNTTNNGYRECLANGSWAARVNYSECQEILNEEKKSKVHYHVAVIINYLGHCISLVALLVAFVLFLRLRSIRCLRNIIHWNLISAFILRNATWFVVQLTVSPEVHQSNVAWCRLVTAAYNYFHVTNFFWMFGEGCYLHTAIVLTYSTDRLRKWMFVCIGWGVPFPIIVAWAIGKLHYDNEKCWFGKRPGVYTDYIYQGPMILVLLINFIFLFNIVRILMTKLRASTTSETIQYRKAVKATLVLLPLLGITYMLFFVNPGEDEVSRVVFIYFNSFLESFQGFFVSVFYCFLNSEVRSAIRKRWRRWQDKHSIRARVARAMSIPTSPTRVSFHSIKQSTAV

[13] = AUC (0 to infinity) in rat at 1 mg/kg, iv; assay type: ADME, organism-based; set-up: dose 1 mg/kg, route intravenous, time infinity; conditions: plasma
Method in brief: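 Single iv dose of 1 mg/kg in saline containing 30% HP-β-CD (w/v), given to fasted male rats (n = 4). Plasma stored at -70 °C. AUC derived from the plasma concentration time course.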

[14] = Volume of distribution at steady state in rat at 1 mg/kg, iv; assay type: ADME, organism-based; set-up: dose 1 mg/kg, route intravenous; conditions: in vivo, read-out: Vdss; method in brief: as §2

| Compound | IC50 [1] | EC50 [2] | other results |
| --- | --- | --- | --- |
| CCCN(CCC)c1cc(N(CC2CC2)c2ccc(OC)cc2Cl)nc2ccnn12 | 213 nM | – | – |
| CCCN(CCC)c1cc(N(CC)c2ccc(OC)cc2Cl)nc2ccnn12 | 31.6 nM | 18.6 nM | – |
| CCCN(CCC)c1cc(Nc2ccc(OC)cc2Cl)nc2ccnn12 | 61 nM | 53 nM | – |
| CCCN(CCC)c1nc(N(C)c2ccc(OC)cc2Cl)nc2ccnn12 | 20 nM | 26 nM | – |
| CCCN(CCC)c1cc(N(C)c2ccc(OC)cc2Cl)nc2nccn12 | 67 nM | – | – |
| CCCN(CCC)c1cc(N(COC)c2ccc(OC)cc2Cl)nc2ccnn12 | 15 nM | 4.4 nM | – |
| CCCN(CCC)c1c(C(C)C)c(Nc2ccc(OC)cc2Cl)nc2ccnn12 | 113 nM | 234 nM | – |
| C=C(C)CN(c1cc(N(CCC)CCC)n2nccc2n1)c1ccc(OC)cc1Cl | 76.7 nM | 856 nM | – |
| CCCN(CCC)c1c(OC)c(Nc2ccc(OC)cc2Cl)nc2ccnn12 | 13 nM | 883 nM | – |
| CCCc1c(Nc2ccc(OC)cc2Cl)nc2ccnn2c1N(CCC)CCC | 32 nM | 95 nM | – |
| CCCN(CCC)c1c(C)c(Nc2ccc(OC)cc2Cl)nc2nccn12 | 12 nM | 46 nM | – |
| CCC(CC)Nc1cc(N(C)c2ccc(OC)cc2Cl)nc2ncnn12 | 42 nM | 367 nM | – |
| CCCCc1c(Nc2ccc(OC)cc2Cl)nc2ccnn2c1N(CCC)CCC | 340 nM | – | – |
| CCC(CC)Nc1cc(Nc2ccc(OC)cc2Cl)nc2ccnn12 | 14 nM | 113 nM | – |
| CCCN(CCC)c1cc(N(C)c2ccc(OC)cc2Cl)nc2ncnn12 | 33 nM | 889 nM | – |
| CCCN(CCC)c1c(C2CCCC2)c(Nc2ccc(OC)cc2Cl)nc2ccnn12 | 308 nM | – | – |
| CCCN(CCC)c1cc(N(CC)c2ccc(OC)cc2Cl)nc2nccn12 | 42 nM | 76 nM | – |
| CCCN(CCC)c1cc(N(CCC)c2ccc(OC)cc2Cl)nc2ccnn12 | 418 nM | 75.7 nM | – |
| CCCN(CCC)c1cc(N(CCOC)c2ccc(OC)cc2Cl)nc2ccnn12 | 680 nM | – | – |
| CCCN(CCC)c1cc(N(C)c2ccc(OC)cc2Cl)nc2ccnn12 | 20 nM | 97 nM | – |
| CCC(CC)Nc1c(C)c(Nc2ccc(OC)cc2Cl)nc2ncnn12 | 16 nM | 58 nM | – |
| CCCN(CCC)c1c(C)c(Nc2ccc(OC)cc2Cl)nc2ncnn12 | 8 nM | 9 nM | – |

Continued, in another order:

| IC50 [1] | EC50 [2] | Compound | other results |
| --- | --- | --- | --- |
| 6.1 nM | 4.1 nM | CCC(CC)n1ccc2c(Nc3c(C)cc(C)cc3C)nc3ccnn3c21 | – |
| 7.1 nM | 32.2 nM | CCC(CC)n1ccc2c(Cc3c(C)cc(C)cc3C)nc3ccnn3c21 | – |
| 4.2 nM | 8.6 nM | CCCN(CCC)c1c(CC)c(Nc2ccc(OC)cc2Cl)nc2ccnn12 | – |
| 7 nM | 5.6 nM | CCc1ccc(Oc2nc3ccnn3c3c2ccn3C(CC)CC)c(OC)c1 | – |
| 4.4 nM | 28.9 nM | C=CCN(c1cc(N(CCC)CCC)n2nccc2n1)c1ccc(OC)cc1Cl | – |
| 3.2 nM | 0.7 nM | CCC(CC)n1ccc2c(Nc3ccc(OC)cc3Cl)nc3ccnn3c21 | – |
| 7.4 nM | 7.4 nM | CCC(CC)Nc1c(C)c(Nc2ccc(OC)cc2Cl)nc2ccnn12 | – |
| 2.4 nM | 3.5 nM | CCc1cc(OC)ccc1Nc1nc2ccnn2c2c1ccn2C(CC)CC | – |
| 8 nM | 4 nM | CCCN(CCC)c1c(C)c(Nc2ccc(OC)cc2Cl)nc2ccnn12 | bioavailability [3]: 16%; Kp at 1 h [4]: 6.2; half-life [5]: 3.4 h; Tmax [6]: 4 h; clearance [7]: 186 mL/min/kg; AUC(0-inf) [8]: 153 ng·h/mL; half-life [9]: 1.7 h; Cmax [10]: 27.4 ng/mL; Activity [11]: Active; EC50 [12]: 81 nM; AUC(0-inf) [13]: 96 ng·h/mL; Vd [14]: 14.4 L/kg |
| 4.7 nM | 3.9 nM | CCc1cc(Cl)ccc1Nc1nc2ccnn2c2c1ccn2C(CC)CC | – |

From ChEMBL document CHEMBL1828587, “Pyrazolo[1,5-a]pyrimidines, triazolo[1,5-a]pyrimidines and their tricyclic derivatives as corticotropin-releasing factor 1 (CRF₁) receptor antagonists” (Bioorg Med Chem, 2011)
